As a reminder, the Km is the concentration of substrate that gives half-maximal velocity. As a reminder, the kcat is the number of substrate molecules converted per active site and unit of time at saturation. As usually defined, the kcat/Km is the turnover number divided by the Michaelis constant.

Experimental findings from ChEMBL document CHEMBL1129988, “4-substituted cubylcarbinylamines: a new class of mechanism-based monoamine oxidase B inactivators” (J Med Chem, 1997) are described below.

Substrate in series [1]: NCC12C3C4C1C1C2C3C41C1CC1
Put plainly: (§1) Michaelis-Menten constant was determined against mitochondrial Monoamine oxidase B. The method in brief:
(§2)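 K_m and k_cat against MAO B were obtained by measuring hydrogen peroxide formed over time with the amine as substrate.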

Substrate in series [2]: NCC12C3C4C1C1C2C3C41c1ccccc1
The series is described as §1. The method in brief: as §2

Substrate in series [3]: NCC12C3C4C5C3C1C5C42
The description is as §1. The method in brief: as §2

B1: Amine oxidase [flavin-containing] B (Bos taurus) (protein)
chain: MSSKCDVVVVGGGISGMAAAKLLHDSGLNVIVLEARDRVGGRTYTLRNQKVKYVDLGGSYVGPTQNHILRLSKELGLETYKVNEVERLIHHTKGKSYPFRGSFPSVWNPITYLDHNNLWRTMDDMGREIPSDAPWKAPLAEQWDLMTMKELLDKICWTESSKQLAILFVNLCVTAEIHEVSALWFLWYVKQCGGTTRIFSTSNGGQERKFVGGSGQVSERIMDLLGDRVKLERPVIHIDQTGENVLVETLNHELYEAKYVISAVPPVLGMKIHFNPPLPMMRNQLITRVPLGSVIKSIVYYKEPFWRNMDYCGSMIIEGEEAPVAYALDDTKPDGSYPAIIGFILAHKARKLARLTKEERLKKLCDLYAKVLGSQEALHPVHYEEKNWCEEQYSGGCYTSYFPPGIMTQYGRVLRQPVGRIYFAGTETATHWSGYMEGAVEAGERAAREILHAMGKIPEDEIWLPEPESVDVPAKPITTTFLQRHLPSVPGLLKLIGLTTIFSATALGFLAHKRGLLVRI
Take B1: in series [1], the Km turned out to be 1540 µM, the kcat came to 2.5 s⁻¹ and the kcat/Km stood at 1670 M⁻¹ s⁻¹. Moreover, in series [2], the Km amounted to 1010 µM, the kcat came to 3.47 s⁻¹ and the specificity constant (kcat/Km) is 3500 M⁻¹ s⁻¹. For the same protein, in series [3], the Km was determined as 140 µM, the kcat is 0.0833 s⁻¹ and the kcat/Km was 600 M⁻¹ s⁻¹.
